Experimental data as given in ChEMBL document CHEMBL1123760, “Synthesis and oral antifungal activity of novel azolylpropanolones and related compounds” (1987).
In brackets after ≈: the same amount, converted by molar mass.

Key:
Format in all cases: functional
[1] = tested on: Aspergillus fumigatus; assay: In vitro antifungal activity against Aspergillus fumigatus
Summary of the method: (§1)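 Broth microdilution MIC in Sabouraud's glucose broth; final inocula 1 × 10^5 cells/mL (yeast) or 1 × 10^5 conidia/mL (mold and dermatophyte).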

[2] = tested on: Candida albicans; assay: In vitro antifungal activity against Candida albicans; summary of the method: as §1
[3] = tested on: Candida albicans; assay: Minimum effective concentration for inhibition of pseudomycelium formation in Candida albicans; conditions: for minimal effective concentration: Candida albicans, read-out: MEC
Summary of the method: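 C. albicans KE-2 (clinical isolate) at a final 1 × 10^6 yeast cells/mL in EMEM with 20% calf serum; compounds diluted by the same microtiter system as for MICs. After incubation, wells were Giemsa-stained (5% in phosphate buffer) and read by microscope. MEC is the lowest concentration preventing typical pseudomycelium formation.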

[4] = tested on: Mus musculus; assay: Ratio of in vivo number of survivors / total infected; design: reference not given here
[5] = tested on: Trichophyton benhamiae; assay: In vitro antifungal activity against Trichophyton asteroides; summary of the method: as §1
[6] = Aspergillus fumigatus, read-out: MIC
[7] = Candida albicans, read-out: MIC
[8] = Trichophyton benhamiae, read-out: MIC

Row | Structure (SMILES) | MIC [1, 6] | MIC [2, 7] | minimal effective concentration [3] | No. of survivors [4] | MIC [5, 8] | MIC [1] | MIC [2] | MEC [3] | MIC [5]
1 | O=C(c1ccc(Cl)cc1)C(O)(Cn1ccnc1)c1ccc(Cl)cc1Cl (stereo not given) | > 100 µg/mL | > 100 µg/mL | 2.5 µg/mL | 0 | 0.1 µg/mL (≈ 0.253 µM) | – | – | – | –
2 | CC(C)C(=O)C(O)(Cn1cncn1)c1ccc(Cl)cc1 (stereo in doubt; 36) | 12.5 µg/mL (≈ 42.6 µM) | 100 µg/mL (≈ 340 µM) | 0.04 µg/mL | 7 | 0.1 µg/mL (≈ 0.34 µM) | – | – | – | –
3 | CCCC(=O)C(O)(Cn1cncn1)c1ccc(Cl)cc1Cl (stereo not given) | 50 µg/mL (≈ 152 µM) | 50 µg/mL (≈ 152 µM) | 0.04 µg/mL | 4 | 0.1 µg/mL (≈ 0.305 µM) | – | – | – | –
4 | OC(c1ccccc1Cl)C(O)(Cn1ccnc1)c1ccccc1Cl (stereo not given) | 100 µg/mL (≈ 275 µM) | > 100 µg/mL | 1.25 µg/mL | 4 | 0.4 µg/mL (≈ 1.1 µM) | – | – | – | –
5 | O=C(c1ccccc1Cl)C(O)(Cn1cncn1)c1ccc(F)cc1 (stereo not given) | > 100 µg/mL | 100 µg/mL (≈ 289 µM) | 10 µg/mL | 0 | 0.4 µg/mL (≈ 1.16 µM) | – | – | – | –
6 | O=C(c1ccc(Cl)cc1Cl)C(O)(Cn1cncn1)c1ccc(Cl)cc1 (stereo not given) | > 100 µg/mL | 100 µg/mL (≈ 252 µM) | 0.31 µg/mL | 8 | 0.1 µg/mL (≈ 0.252 µM) | – | – | – | –
7 | O=C(c1ccccc1)C(O)(Cn1ccnc1)c1ccc(Cl)cc1Cl (stereo not given) | > 100 µg/mL | > 100 µg/mL | 0.63 µg/mL | 0 | 0.1 µg/mL (≈ 0.277 µM) | – | – | – | –
8 | CCCCC(O)(Cn1cncn1)C(=O)c1ccc(Cl)cc1 (stereo not given) | 100 µg/mL (≈ 325 µM) | 100 µg/mL (≈ 325 µM) | 0.31 µg/mL | 2 | 0.2 µg/mL (≈ 0.65 µM) | – | – | – | –
9 | O=S1O[C@H](c2ccc(Cl)cc2Cl)[C@@](Cn2cncn2)(c2ccc(Cl)cc2)O1 (stereo not given in full) | > 100 µg/mL | 100 µg/mL (≈ 225 µM) | 0.08 µg/mL | 5 | 0.1 µg/mL (≈ 0.225 µM) | – | – | – | –
10 | O=C(c1ccccc1Cl)C(O)(Cn1cncn1)c1ccc(Cl)cc1 (stereo not given) | > 100 µg/mL | > 100 µg/mL | > 20 µg/mL | 0 | 0.4 µg/mL (≈ 1.1 µM) | – | – | – | –
11 | Cc1ccccc1C(=O)C(O)(Cn1cncn1)c1ccccc1C (stereo not given) | > 100 µg/mL | > 100 µg/mL | 5 µg/mL | 0 | 3.1 µg/mL (≈ 9.65 µM) | – | – | – | –
12 | O=C(c1ccc(Cl)cc1Cl)C(O)(Cn1cncn1)c1ccccc1Cl (stereo not given) | 100 µg/mL (≈ 252 µM) | 100 µg/mL (≈ 252 µM) | 0.31 µg/mL | 7 | 0.1 µg/mL (≈ 0.252 µM) | – | – | – | –
13 | O=C(c1ccc(Cl)cc1Cl)C(O)(Cn1ccnc1)c1ccc(Cl)cc1Cl (stereo not given) | 25 µg/mL (≈ 58.1 µM) | 50 µg/mL (≈ 116 µM) | 5 µg/mL | 1 | 0.1 µg/mL (≈ 0.232 µM) | – | – | – | –
14 | O=C(c1ccc(F)cc1)C(O)(Cn1cncn1)c1ccc(Cl)cc1Cl (stereo not given) | > 100 µg/mL | > 100 µg/mL | 1.25 µg/mL | 2 | 0.1 µg/mL (≈ 0.263 µM) | – | – | – | –
15 | CC(C)[C@H]1OC(=O)O[C@]1(Cn1cncn1)c1ccc(Cl)cc1Cl | > 100 µg/mL | 100 µg/mL (≈ 281 µM) | 0.63 µg/mL | 8 | 3.1 µg/mL (≈ 8.7 µM) | – | – | – | –
16 | O=C(c1ccc(Cl)cc1Cl)[C@](O)(Cn1cncn1)c1ccc(Cl)cc1Cl | > 100 µg/mL | > 100 µg/mL | 0.08 µg/mL | 8 | 0.1 µg/mL (≈ 0.232 µM) | – | – | – | –
17 | CCCC(O)(Cn1cncn1)C(=O)c1ccc(Cl)cc1Cl (stereo not given) | 50 µg/mL (≈ 152 µM) | > 100 µg/mL | 1.25 µg/mL | 1 | 0.4 µg/mL (≈ 1.22 µM) | – | – | – | –
18 | O=C1O[C@H](c2ccccc2Cl)[C@@](Cn2cncn2)(c2ccccc2Cl)O1 | > 100 µg/mL | > 100 µg/mL | 0.31 µg/mL | 0 | 12.5 µg/mL (≈ 32 µM) | – | – | – | –

Row | Structure (SMILES) | MIC [1, 6] | MIC [2, 7] | minimal effective concentration [3] | No. of survivors [4] | MIC [5, 8] | MIC [1] | MIC [2] | MEC [3] | MIC [5]
19 | CC(O)(c1ccc(F)cc1)C(O)(Cn1cncn1)c1ccc(Cl)cc1 (stereo in doubt; 162) | – | – | – | 8 | – | 100 µg/mL (≈ 276 µM) | >100 µg/mL | 0.08 µg/mL | 0.1 µg/mL (≈ 0.276 µM)
20 | O=C(c1ccc(Cl)cc1)C(O)(Cn1cncn1)C1CCCC1 (stereo not given) | 50 µg/mL (≈ 156 µM) | 100 µg/mL (≈ 313 µM) | 0.16 µg/mL | 1 | 0.1 µg/mL (≈ 0.313 µM) | – | – | – | –
21 | OC(c1ccc(Cl)cc1Cl)C(O)(Cn1ccnc1)c1ccc(Cl)cc1Cl (stereo not given) | 100 µg/mL (≈ 231 µM) | 50 µg/mL (≈ 116 µM) | 1.25 µg/mL | 3 | 0.1 µg/mL (≈ 0.231 µM) | – | – | – | –
22 | CCCC(=O)C(O)(Cn1cncn1)c1ccc(Cl)cc1 (stereo not given) | 12.5 µg/mL (≈ 42.6 µM) | 100 µg/mL (≈ 340 µM) | 0.08 µg/mL | 0 | 0.1 µg/mL (≈ 0.34 µM) | – | – | – | –
23 | CCCCC(=O)C(O)(Cn1cncn1)c1ccc(Cl)cc1Cl (stereo not given) | > 100 µg/mL | 50 µg/mL (≈ 146 µM) | 0.04 µg/mL | 2 | 0.1 µg/mL (≈ 0.292 µM) | – | – | – | –
24 | OC(c1ccc(Cl)cc1Cl)C(O)(Cn1cncn1)c1ccc(Cl)cc1Cl (stereo not given) | > 100 µg/mL | 100 µg/mL (≈ 231 µM) | 0.08 µg/mL | 6 | 0.1 µg/mL (≈ 0.231 µM) | – | – | – | –
25 | O=C(C1CCCC1)C(O)(Cn1cncn1)c1ccc(Cl)cc1Cl (stereo not given) | > 100 µg/mL | 50 µg/mL (≈ 141 µM) | 0.02 µg/mL | 0 | 0.1 µg/mL (≈ 0.282 µM) | – | – | – | –
26 | Clc1ccc([C@@]2(Cn3cncn3)OC3(CCCCC3)O[C@@H]2c2ccc(Cl)cc2Cl)cc1 | > 100 µg/mL | > 100 µg/mL | 5 µg/mL | 0 | 0.1 µg/mL (≈ 0.209 µM) | – | – | – | –
27 | CC(=O)C(O)(Cn1cncn1)c1ccc(Cl)cc1Cl (stereo not given) | 50 µg/mL (≈ 167 µM) | > 100 µg/mL | 0.04 µg/mL | 2 | 0.2 µg/mL (≈ 0.666 µM) | – | – | – | –
28 | O=C(c1ccccc1)C(O)(Cn1cncn1)c1ccccc1 (stereo not given) | > 100 µg/mL | > 100 µg/mL | > 20 µg/mL | 0 | 12.5 µg/mL (≈ 42.6 µM) | – | – | – | –
29 | O=C(c1ccc(Cl)cc1Cl)[C@@](O)(Cn1cncn1)c1ccc(Cl)cc1Cl | > 100 µg/mL | 50 µg/mL (≈ 116 µM) | 1.25 µg/mL | 1 | 0.1 µg/mL (≈ 0.232 µM) | – | – | – | –
30 | CC(C)(C)C(=O)C(O)(Cn1cncn1)c1ccc(Cl)cc1Cl (stereo not given) | > 100 µg/mL | > 100 µg/mL | 0.04 µg/mL | 7 | 0.1 µg/mL (≈ 0.292 µM) | – | – | – | –
31 | CC(C)C(=O)C(O)(Cn1ccnc1)c1ccc(Cl)cc1Cl (stereo not given) | > 100 µg/mL | > 100 µg/mL | 0.04 µg/mL | 1 | 0.1 µg/mL (≈ 0.306 µM) | – | – | – | –
32 | O=C(c1ccc(F)cc1)C(O)(Cn1cncn1)c1ccccc1Cl (stereo not given) | > 100 µg/mL | 100 µg/mL (≈ 289 µM) | 2.5 µg/mL | 8 | 1.6 µg/mL (≈ 4.63 µM) | – | – | – | –
33 | O=C(c1ccccc1F)C(O)(Cn1cncn1)c1ccc(Cl)cc1Cl (stereo not given) | > 100 µg/mL | 100 µg/mL (≈ 263 µM) | 0.04 µg/mL | 7 | 0.1 µg/mL (≈ 0.263 µM) | – | – | – | –
34 | O=S1O[C@H](c2ccc(F)cc2)[C@](Cn2cncn2)(c2ccc(Cl)cc2Cl)O1 (stereo not given in full) | > 100 µg/mL | > 100 µg/mL | 0.04 µg/mL | 0 | 0.1 µg/mL (≈ 0.233 µM) | – | – | – | –
35 | O=C(c1ccccc1Cl)C(O)(Cn1ccnc1)c1ccccc1Cl (stereo not given) | > 100 µg/mL | > 100 µg/mL | 2.5 µg/mL | 2 | 0.1 µg/mL (≈ 0.277 µM) | – | – | – | –
36 | CCCCC(=O)C(O)(Cn1ccnc1)c1ccc(Cl)cc1Cl (stereo not given) | > 100 µg/mL | > 100 µg/mL | 0.04 µg/mL | 0 | 0.1 µg/mL (≈ 0.293 µM) | – | – | – | –
